In brackets after ≈: the same amount, converted by molar mass. Activity calls are given as the source filed them. The calls are words filed in the database; no cut-off is given here.
What was measured:
Cyberlindnera jadinii = assay: Antimicrobial activity against Candida utilis ATCC 9950 incubated for 24 hrs by NCCLS protocol based method; type: functional; details: Williopsis jadinii, ATCC 9950, 24 h
[1] = Antimicrobial activity against Candida mycoderma ATCC 9888 incubated for 24 hrs by NCCLS protocol based method; type: functional, Candida vini; details: Kregervanrija fluxuum, ATCC 9888, 24 h
Proteus hauseri = assay: Antimicrobial activity against Bacillus proteus ATCC13315 incubated for 24 hrs by NCCLS protocol based method; type: functional; details: ATCC13315, 24 h
Method in brief: (§1)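 Two-fold serial broth microdilution in 96-well plates per NCCLS standards. MIC (µg/mL) taken as the lowest concentration giving complete growth inhibition. Berberine, chloromycin and norfloxacin were positive controls for bacteria; fluconazole for fungi.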

Pseudomonas aeruginosa = assay: Antimicrobial activity against Pseudomonas aeruginosa ATCC 27853 incubated for 24 hrs by NCCLS protocol based method; type: functional; details: ATCC 27853, 24 h; method in brief: as §1
Aspergillus flavus = assay: Antimicrobial activity against Aspergillus flavus ATCC 204304 incubated for 24 hrs by NCCLS protocol based method; type: functional; details: ATCC 204304, 24 h
Bacillus subtilis = assay: Antimicrobial activity against Bacillus subtilis ATCC 6633 incubated for 24 hrs by NCCLS protocol based method; type: functional; details: ATCC 6633, 24 h; method in brief: as §1
Staphylococcus aureus [2] = assay: Antimicrobial activity against Staphylococcus aureus ATCC 25923 incubated for 24 hrs by NCCLS protocol based method; type: functional; details: ATCC 25923, 24 h; method in brief: as §1
Staphylococcus aureus [3] = assay: Antimicrobial activity against methicillin-resistant Staphylococcus aureus N315 incubated for 24 hrs by NCCLS protocol based method; type: functional; details: N315, 24 h
Method in brief: (§2)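 Standard two-fold serial broth microdilution in 96-well plates per NCCLS; MIC (µg/mL) read as lowest concentration giving complete inhibition of microbial growth. Berberine, chloromycin and norfloxacin served as positive controls.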

Escherichia coli = assay: Antimicrobial activity against Escherichia coli JM109 incubated for 24 hrs by NCCLS protocol based method; type: functional; details: JM109, 24 h; method in brief: as §1
Candida albicans = assay: Antimicrobial activity against Candida albicans ATCC 10231 incubated for 24 hrs by NCCLS protocol based method; details: ATCC 10231, 24 h
Saccharomyces cerevisiae = assay: Antimicrobial activity against beer yeast ATCC 9763 incubated for 24 hrs by NCCLS protocol based method; type: functional; details: ATCC 9763, 24 h
[4] = Antimicrobial activity against Eberthella typhosa ATCC 14028 incubated for 24 hrs by NCCLS protocol based method; type: functional; details: ATCC 14028, 24 h; method in brief: as §2
Micrococcus luteus = assay: Antimicrobial activity against Micrococcus luteus ATCC 4698 incubated for 24 hrs by NCCLS protocol based method; type: functional; details: ATCC 4698, 24 h; method in brief: as §1
HepG2 [5] = assay: (§3) Cytotoxicity against human HepG2 cells assessed as cell viability at 6.25 to 100 ug/ml by MTT assay; type: cell-based; details: hepg2
Method in brief: (§4)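 HepG2 cells exposed to compound up to 100 μg/mL. Viability read by colorimetric MTT assay with berberine as control. Mean of three parallels ± one standard deviation.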

HepG2 [6] = assay: Induction of ROS production in human HepG2 cells at 6.25 to 100 uM by DCFH-DA as probe based fluorescence microscopy; type: functional, cell-based
Method in brief: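 Intracellular ROS detected with the fluorescent probe DCFH-DA and imaged by fluorescence microscopy. Compounds tested at 6.25, 12.5, 25, 50 and 100 μM, with berberine for comparison.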

Calf thymus DNA [7] = assay: Binding affinity to calf thymus DNA by neutral red dye based UV-Visible spectroscopy; type: nucleic-acid assay; details: Bos taurus
[8] = as §3; type: cell-based; details: HepG2 cells, read-out: Activity; method in brief: as §4
Calf thymus DNA [9] = assay: Binding affinity to calf thymus DNA by UV-Visible spectroscopy; type: nucleic-acid assay; details: Bos taurus
Method in brief: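 Calf thymus DNA held at a fixed concentration in Tris-HCl buffer pH 7.4, titrated with increasing compound. UV-vis absorption spectra recorded in 1.0 cm quartz cells, following the 260 nm DNA band. DNA concentration set from A260 using ε260 = 6600 L mol⁻¹ cm⁻¹ per phosphate. Purity confirmed by A260/A280 > 1.8.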

| Structure (SMILES) | MIC80 (Cyberlindnera jadinii) | MIC80 [1] | MIC (Proteus hauseri) | MIC (Pseudomonas aeruginosa) | MIC80 (Aspergillus flavus) | MIC (Bacillus subtilis) | MIC (Staphylococcus aureus [2]) | MIC (Staphylococcus aureus [3]) | MIC (Escherichia coli) | MIC80 (Candida albicans) | MIC80 (Saccharomyces cerevisiae) | MIC [4] | MIC (Micrococcus luteus) | Activity (HepG2 [5]) | Activity (HepG2 [6]) | Activity (Calf thymus DNA [7]) | viability [8] | K (Calf thymus DNA [9]) |
| --- | --- | --- | --- | --- | --- | --- | --- | --- | --- | --- | --- | --- | --- | --- | --- | --- | --- | --- |
| COc1cc(Cn2cc(C)nc2C)c2cc3[n+](cc2c1O)CCc1cc2c(cc1-3)OCO2.[Cl-] | 128 µg/mL | 128 µg/mL | 128 µg/mL | 128 µg/mL | 128 µg/mL | 128 µg/mL | 64 µg/mL | 64 µg/mL | 128 µg/mL | 128 µg/mL | 256 µg/mL | 128 µg/mL | 64 µg/mL | – | – | – | – | – |
| CCCCCCCCCCCc1nccn1Cc1cc(OC)c(O)c2c[n+]3c(cc12)-c1cc2c(cc1CC3)OCO2.[Cl-] | 256 µg/mL | 128 µg/mL | 128 µg/mL | 256 µg/mL | 256 µg/mL | 128 µg/mL | 128 µg/mL | 64 µg/mL | 256 µg/mL | 128 µg/mL | 128 µg/mL | 256 µg/mL | 128 µg/mL | – | – | – | – | – |
| COc1cc(Cn2cnc(C)c2)c2cc3[n+](cc2c1O)CCc1cc2c(cc1-3)OCO2.[Cl-] | 64 µg/mL | 128 µg/mL | 32 µg/mL | 128 µg/mL | 64 µg/mL | 32 µg/mL | 8 µg/mL | 32 µg/mL | 32 µg/mL | 128 µg/mL | 32 µg/mL | 64 µg/mL | 16 µg/mL | – | – | – | – | – |
| CCc1nc(C)cn1Cc1cc(OC)c(O)c2c[n+]3c(cc12)-c1cc2c(cc1CC3)OCO2.[Cl-] | 128 µg/mL | 128 µg/mL | 128 µg/mL | 128 µg/mL | 128 µg/mL | 128 µg/mL | 64 µg/mL | 64 µg/mL | 128 µg/mL | 128 µg/mL | 128 µg/mL | 128 µg/mL | 64 µg/mL | – | – | – | – | – |
| COc1ccc2cc3[n+](cc2c1OC)CCc1cc2c(cc1-3)OCO2.[Cl-] [BERBERINE CHLORIDE] | 256 µg/mL | 128 µg/mL | 256 µg/mL | 256 µg/mL | 512 µg/mL | 512 µg/mL | 512 µg/mL | 128 µg/mL | 512 µg/mL | 512 µg/mL | 128 µg/mL | 512 µg/mL | 512 µg/mL | Toxic | – | – | – | – |
| CCCCCCCCCCCCCCCCCc1nccn1Cc1cc(OC)c(O)c2c[n+]3c(cc12)-c1cc2c(cc1CC3)OCO2.[Cl-] | 512 µg/mL | 256 µg/mL | 256 µg/mL | 256 µg/mL | 256 µg/mL | 256 µg/mL | 256 µg/mL | 128 µg/mL | 256 µg/mL | 256 µg/mL | 256 µg/mL | 512 µg/mL | 256 µg/mL | – | – | – | – | – |
| OC(Cn1cncn1)(Cn1cncn1)c1ccc(F)cc1F [FLUCONAZOLE] | 8 µg/mL (≈ 26.1 µM) | 32 µg/mL (≈ 104 µM) | – | – | 256 µg/mL (≈ 836 µM) | – | – | – | – | 32 µg/mL (≈ 104 µM) | 16 µg/mL (≈ 52.2 µM) | – | – | – | – | – | – | – |
| CCc1nccn1Cc1cc(OC)c(O)c2c[n+]3c(cc12)-c1cc2c(cc1CC3)OCO2.[Cl-] | 64 µg/mL | 256 µg/mL | 64 µg/mL | 64 µg/mL | 128 µg/mL | 32 µg/mL | 8 µg/mL | 16 µg/mL | 32 µg/mL | 64 µg/mL | 16 µg/mL | 64 µg/mL | 16 µg/mL | – | – | – | – | – |
| COc1cc(Cn2ccnc2)c2cc3[n+](cc2c1O)CCc1cc2c(cc1-3)OCO2.[Cl-] | 32 µg/mL | 128 µg/mL | 64 µg/mL | 64 µg/mL | 64 µg/mL | 8 µg/mL | 32 µg/mL | 32 µg/mL | 32 µg/mL | 64 µg/mL | 32 µg/mL | 1 µg/mL | 16 µg/mL | – | Active | Active | > 87% | 5.22 ×10³ L/mol |
| CCCCc1nccn1Cc1cc(OC)c(O)c2c[n+]3c(cc12)-c1cc2c(cc1CC3)OCO2.[Cl-] | 256 µg/mL | 256 µg/mL | 128 µg/mL | 128 µg/mL | 64 µg/mL | 64 µg/mL | 32 µg/mL | 32 µg/mL | 128 µg/mL | 64 µg/mL | 64 µg/mL | 128 µg/mL | 32 µg/mL | – | – | – | – | – |
| COc1cc(Cn2ccnc2C)c2cc3[n+](cc2c1O)CCc1cc2c(cc1-3)OCO2.[Cl-] | 32 µg/mL | 128 µg/mL | 64 µg/mL | 64 µg/mL | 32 µg/mL | 64 µg/mL | 16 µg/mL | 32 µg/mL | 32 µg/mL | 64 µg/mL | 16 µg/mL | 32 µg/mL | 16 µg/mL | – | – | – | – | – |
| CCCc1nccn1Cc1cc(OC)c(O)c2c[n+]3c(cc12)-c1cc2c(cc1CC3)OCO2.[Cl-] | 128 µg/mL | 128 µg/mL | 64 µg/mL | 128 µg/mL | 128 µg/mL | 64 µg/mL | 16 µg/mL | 32 µg/mL | 64 µg/mL | 64 µg/mL | 32 µg/mL | 64 µg/mL | 32 µg/mL | – | – | – | – | – |
| CCn1cc(C(=O)O)c(=O)c2cc(F)c(N3CCNCC3)cc21 [NORFLOXACIN] | – | – | 4 µg/mL (≈ 12.5 µM) | 2 µg/mL (≈ 6.26 µM) | – | 1 µg/mL (≈ 3.13 µM) | 2 µg/mL (≈ 6.26 µM) | 8 µg/mL (≈ 25.1 µM) | 16 µg/mL (≈ 50.1 µM) | – | – | 4 µg/mL (≈ 12.5 µM) | 2 µg/mL (≈ 6.26 µM) | – | – | – | – | – |

Source: ChEMBL document CHEMBL4428036, “Discovery of novel berberine imidazoles as safe antimicrobial agents by down regulating ROS generation” (Bioorg Med Chem Lett, 2016)
